The source of these data is ChEMBL document CHEMBL2093137, “WHO-TDR NTD Screening”.

Molecules are shown by their SMILES. Converted amounts (≈) assume the structure as drawn.

The test system of one series is Plasmodium falciparum K1. As to the kind of experiment: WHO-TDR: Malaria. The format is functional, organism-based, Homo sapiens. Conditions: Erythrocyte. The procedure, abridged: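 Antiplasmodial potency, expressed as IC50, was measured in a whole-organism assay on intra-erythrocytic Plasmodium falciparum K1 in human red blood cells. The screened library held 10,000 diverse compounds from Life Chemicals.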

The next series relates to Schistosoma mansoni. As to the kind of experiment: WHO-TDR: Schistosomiasis. Set-up: concentration or dose not given beside the values. The format is functional. The gist of the method: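 Values are reported as percent inhibition and IC50. They come from a whole-organism screen of a 10,000-compound diverse Life Chemicals library against larval and/or adult worms of Schistosoma mansoni, Puerto Rican strain. The library had been filtered for drug-likeness and reactive groups.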

A further series relates to Brugia malayi. As to the kind of experiment: WHO-TDR: Lymphatic Filariasis. Set-up: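 tested at 10 µM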. The format is functional. The procedure, abridged: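 Values are percent inhibition and IC50 from a whole-organism screen against Brugia malayi microfilariae. The compounds, 10,000 in all, came from a diverse Life Chemicals library filtered for drug-likeness and reactive groups.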

The test system of another series is Trypanosoma cruzi. As to the kind of experiment: WHO-TDR: Chagas disease. The format is functional, organism-based, Homo sapiens. Conditions: MRC5. The gist of the method: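 Whole-organism screen of a 10,000-compound diverse library from Life Chemicals, filtered for drug-likeness and reactive groups, against intracellular amastigotes of Trypanosoma cruzi Tulahuen CL2 beta-galactosidase strain grown in MRC-5SV2 human lung fibroblast host cells. The assay followed previously published standard procedures, with a reference drug as positive control. Antiparasitic potency is reported as IC50.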

Series [1] in a line: WHO-TDR: Cytotoxicity. The format is toxicity, cell-based. Conditions: human, MRC5 cells.
For series [2], the system named is Trypanosoma brucei brucei. As to the kind of experiment: WHO-TDR: Human African Trypanosomiasis (HAT). The format is functional, organism-based. To be noted: Squib-427. The gist of the method:
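Antiparasitic potency is reported as IC50. The screen covered 10,000 compounds from a diverse Life Chemicals library, filtered for drug-likeness and reactive groups, tested on whole bloodstream-form Trypanosoma brucei of the Squib 427 strain.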

Another series deals with Onchocerca ochengi. As to the kind of experiment: WHO-TDR: Onchocerciasis. The series is classed as functional. Set-up: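 at 12.5 µM on microfilariae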. The gist of the method: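 Values are reported as percent inhibition and as IC50. They come from a whole-organism screen of a 10,000-compound diverse Life Chemicals library against microfilariae of Onchocerca ochengi or Onchocerca lienalis. The screen followed previously published standard procedures, with reference drugs as positive controls.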

In a further series the test system is Leishmania infantum. The experiment in a line: WHO-TDR: Leishmaniasis. Conditions: Macrophage. The series is classed as functional, organism-based, Mus musculus. The gist of the method: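 Antiparasitic potency, reported as IC50, was measured against intracellular Leishmania infantum amastigotes. The parasite strain was MHOM/MA(BE)/67, and murine peritoneal macrophages served as host cells for the screen of a 10,000-compound diverse library from Life Chemicals.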

In general, IC50 refers to the point on the concentration scale where inhibition reaches its midpoint. In general, % Inhibition refers to how much of the control response was suppressed. For the compound `Cc1ccnc(Nc2ccc(N3CCN(C(=O)c4ccc(F)cc4)CC3)nn2)c1`, the concentration for half-maximal inhibition (IC50) in the series on Plasmodium falciparum K1 was above 11.8 µg/mL; with Trypanosoma cruzi, above 11.8 µg/mL; in series [1] it was above 11.8 µg/mL; in series [2] it was above 11.8 µg/mL; with Leishmania infantum, 0.381 µg/mL (≈ 0.971 µM). Also, the “% Inhibition” value in the series on Schistosoma mansoni, in the series on Brugia malayi and with Onchocerca ochengi was 0% each time.

Consider `CN(C)C(CNS(=O)(=O)c1ccc2c(c1)CCCC2)c1ccc(F)cc1` (configuration not stated), for which the IC50 with Plasmodium falciparum K1 was above 11.3 µg/mL; in the series on Trypanosoma cruzi, 4.67 µg/mL (≈ 12.4 µM); in series [1], above 11.3 µg/mL; in series [2], 2.99 µg/mL (≈ 7.95 µM); with Leishmania infantum it was above 11.3 µg/mL. Besides, the “% Inhibition” value is 0% in the series with Schistosoma mansoni, 0% with Brugia malayi and 100% in the series with Onchocerca ochengi.

Regarding `O=S(=O)(CCCOc1ccc(F)cc1)NCc1c(F)cccc1F`, the IC50 in the series on Plasmodium falciparum K1 was above 10.8 µg/mL; with Trypanosoma cruzi, 5.73 µg/mL (≈ 16 µM); in series [1] it was above 10.8 µg/mL; in series [2] it was above 10.8 µg/mL; in the series with Leishmania infantum, 0.349 µg/mL (≈ 0.971 µM). The “% Inhibition” value is recorded as 0% in the series with Schistosoma mansoni, 0% in the series with Brugia malayi and 50% in the series with Onchocerca ochengi.

For `O=S(=O)(CCCOc1ccc2c(c1)OCO2)NC1CCN(Cc2ccccc2)CC1`, the half-maximal inhibitory concentration (IC50) in the series with Plasmodium falciparum K1 is above 13 µg/mL; in the series on Trypanosoma cruzi, 13 µg/mL (≈ 30 µM); in series [1], above 13 µg/mL; in series [2] it was 8.57 µg/mL (≈ 19.8 µM); with Leishmania infantum, above 13 µg/mL. For the same compound, the “% Inhibition” value was 16.7% with Schistosoma mansoni, 0% in the series on Brugia malayi and 100% in the series with Onchocerca ochengi.

Consider `CC1CCc2[nH]nc(-c3nc(-c4ccc(Cl)cc4)no3)c2C1` (configuration not stated), for which the IC50 was above 9.44 µg/mL in the series with Plasmodium falciparum K1; 5.55 µg/mL (≈ 17.6 µM) in the series with Trypanosoma cruzi; above 9.44 µg/mL in series [1]; above 9.44 µg/mL in series [2]; above 9.44 µg/mL with Leishmania infantum. For the same compound, the “% Inhibition” value came out at 0% in the series with Schistosoma mansoni, 0% in the series on Brugia malayi and 100% with Onchocerca ochengi.

Regarding `CCn1nc(C(=O)Nc2nnc(CCSc3ccccc3)o2)cc1C`, the IC50 (with Plasmodium falciparum K1; in the series on Trypanosoma cruzi; in series [1]; in series [2]; in the series with Leishmania infantum) was above 10.7 µg/mL in each case. In addition, the “% Inhibition” value amounted to 0% with Schistosoma mansoni, 0% in the series with Brugia malayi and 100% in the series on Onchocerca ochengi.

As for `O=S(=O)(c1cccc(F)c1)N1CCN(c2ccc(-c3ccncc3)nn2)CC1`, the half-inhibitory concentration (IC50) with Plasmodium falciparum K1 is above 12 µg/mL; with Trypanosoma cruzi, above 12 µg/mL; in series [1], above 12 µg/mL; in series [2], above 12 µg/mL; in the series on Leishmania infantum it was 0.388 µg/mL (≈ 0.971 µM). For the same compound, the “% Inhibition” value turned out to be 0% in the series on Schistosoma mansoni, 33.33% in the series on Brugia malayi and 0% in the series with Onchocerca ochengi.

Regarding `CS(=O)(=O)N1CCCCC1C(=O)Nc1nc(-c2nc3ccccc3s2)cs1` (configuration not stated), the concentration for half-maximal inhibition (IC50) (with Plasmodium falciparum K1; with Trypanosoma cruzi; in series [1]; in series [2]; with Leishmania infantum) was above 12.7 µg/mL each time. For the same compound, the “% Inhibition” value in the series on Schistosoma mansoni worked out at 0%; with Brugia malayi, 0%; in the series on Onchocerca ochengi, 100%.

With `Cc1cc(C(=O)Nc2nc(-c3cc4ccccc4o3)cs2)on1`, the IC50 in the series on Plasmodium falciparum K1 is above 9.76 µg/mL; in the series on Trypanosoma cruzi, above 9.76 µg/mL; in series [1] it was above 9.76 µg/mL; in series [2] it was above 9.76 µg/mL; in the series with Leishmania infantum, 3.16 µg/mL (≈ 9.71 µM). Also, the “% Inhibition” value in the series with Schistosoma mansoni is given as 0%; in the series on Brugia malayi, 20%; in the series with Onchocerca ochengi, 100%.

As to `CS(=O)(=O)c1ccc2nc(N(Cc3cccnc3)C(=O)c3ccc4ccccc4c3)sc2c1`, the IC50 in the series with Plasmodium falciparum K1 was above 14.2 µg/mL; in the series with Trypanosoma cruzi, 0.225 µg/mL (≈ 0.475 µM); in series [1], above 14.2 µg/mL; in series [2], above 14.2 µg/mL; in the series with Leishmania infantum, 4.6 µg/mL (≈ 9.71 µM). Further, the “% Inhibition” value with Schistosoma mansoni, in the series on Brugia malayi and in the series with Onchocerca ochengi was 0% throughout.

Turning to `Cc1ccc(S(=O)(=O)N(C)CC(O)COc2c(C)cc(C)cc2C)cc1` (configuration not stated), the IC50 was above 11.3 µg/mL with Plasmodium falciparum K1; 3.81 µg/mL (≈ 10.1 µM) with Trypanosoma cruzi; above 11.3 µg/mL in series [1]; 9.55 µg/mL (≈ 25.3 µM) in series [2]; above 11.3 µg/mL in the series on Leishmania infantum. Also, the “% Inhibition” value in the series with Schistosoma mansoni stood at 0%; in the series with Brugia malayi, 0%; with Onchocerca ochengi, 100%.

Take `COc1ccc(OC)c(S(=O)(=O)NCCNc2ccc(Nc3cc(C)ccn3)nn2)c1`: the IC50 was 5.13 µg/mL (≈ 11.5 µM) in the series with Plasmodium falciparum K1; above 13.3 µg/mL in the series on Trypanosoma cruzi; above 13.3 µg/mL in series [1]; 4.66 µg/mL (≈ 10.5 µM) in series [2]; above 13.3 µg/mL in the series with Leishmania infantum. Moreover, the “% Inhibition” value with Schistosoma mansoni worked out at 0%; with Brugia malayi it was 50%; in the series with Onchocerca ochengi, 100%.

`O=C(c1cccs1)N(CCCn1ccnc1)c1nc2c(F)cc(F)cc2s1`: the IC50 is 0.793 µg/mL (≈ 1.96 µM) with Plasmodium falciparum K1; 4.01 µg/mL (≈ 9.91 µM) with Trypanosoma cruzi; 8.75 µg/mL (≈ 21.6 µM) in series [1]; 4.23 µg/mL (≈ 10.5 µM) in series [2]; above 13.2 µg/mL in the series on Leishmania infantum. Also, the “% Inhibition” value stood at 0% in the series with Schistosoma mansoni, 0% in the series on Brugia malayi and 100% with Onchocerca ochengi.

On to `O=C(NCCOc1ccc(-c2ccc(F)cc2)nn1)c1cccc(C(F)(F)F)c1`, for which the IC50 (in the series on Plasmodium falciparum K1; in the series on Trypanosoma cruzi; in series [1]; in series [2]; in the series on Leishmania infantum) was above 12.2 µg/mL throughout. Moreover, the “% Inhibition” value in the series on Schistosoma mansoni was 0%; in the series on Brugia malayi it was 25%; in the series on Onchocerca ochengi, 100%.

In the case of `CCC(C(=O)Nc1cc(-c2cn3nc(OC)ccc3n2)ccc1Cl)c1ccccc1` (configuration not stated), the IC50 with Plasmodium falciparum K1 is above 12.6 µg/mL; in the series on Trypanosoma cruzi, 8.38 µg/mL (≈ 19.9 µM); in series [1] it was above 12.6 µg/mL; in series [2], above 12.6 µg/mL; with Leishmania infantum, above 12.6 µg/mL. Also, the “% Inhibition” value stood at 0% with Schistosoma mansoni, 0% in the series with Brugia malayi and 100% with Onchocerca ochengi.

Regarding `Cc1ccc(-c2cc(CC(=O)Nc3cccc(C)n3)no2)cc1`, the 50% inhibitory concentration (IC50) (with Plasmodium falciparum K1; in the series with Trypanosoma cruzi; in series [1]; in series [2]; in the series on Leishmania infantum) was above 9.22 µg/mL in each case. Moreover, the “% Inhibition” value with Schistosoma mansoni was found to be 0%; in the series on Brugia malayi it was 0%; with Onchocerca ochengi, 100%.

Consider `Cc1ccnc(Nc2ccc(N3CCN(C(=O)Nc4cccc(F)c4)CC3)nn2)c1`, for which the 50% inhibitory concentration (IC50) with Plasmodium falciparum K1 was above 12.2 µg/mL; with Trypanosoma cruzi it was above 12.2 µg/mL; in series [1], above 12.2 µg/mL; in series [2] it was 5.79 µg/mL (≈ 14.2 µM); in the series on Leishmania infantum, above 12.2 µg/mL. Further, the “% Inhibition” value was 0% with Schistosoma mansoni, 75% in the series with Brugia malayi and 100% in the series on Onchocerca ochengi.

With `CSc1ccc2nc(N(Cc3cccnc3)C(=O)c3ccc(C(C)(C)C)cc3)sc2c1`, the 50% inhibitory concentration (IC50) was 0.145 µg/mL (≈ 0.324 µM) in the series on Plasmodium falciparum K1; 0.556 µg/mL (≈ 1.24 µM) with Trypanosoma cruzi; 7.16 µg/mL (≈ 16 µM) in series [1]; above 13.4 µg/mL in series [2]; above 13.4 µg/mL in the series on Leishmania infantum. The “% Inhibition” value with Schistosoma mansoni is 0%; in the series with Brugia malayi, 0%; in the series with Onchocerca ochengi, 25%.

Turning to `COc1cccc(-c2cc(CC(=O)Nc3nc(C)cs3)no2)c1`, the 50% inhibitory concentration (IC50) in the series on Plasmodium falciparum K1 is 4.59 µg/mL (≈ 13.9 µM); with Trypanosoma cruzi it was above 9.88 µg/mL; in series [1], above 9.88 µg/mL; in series [2], above 9.88 µg/mL; in the series on Leishmania infantum it was above 9.88 µg/mL. Also, the results for the “% Inhibition” value in the series with Schistosoma mansoni, with Brugia malayi and with Onchocerca ochengi were 0%, 0% and 100%, respectively.
